One may read the GI50 as the concentration giving 50% growth inhibition. As usually defined, the Ki is a measure of affinity in units of concentration, obtained from inhibition or displacement.

The values that follow come from ChEMBL document CHEMBL1155110, “Ribose-modified purine nucleosides as ribonucleotide reductase inhibitors. Synthesis, antitumor activity, and molecular modeling of N6-substituted 3'-C-methyladenosine derivatives” (J Med Chem, 2008).

In test [1] the test system is K562. Description: Antitumor activity against human K562 cells after 48 hrs by MTS assay. The format is functional. The conditions noted are these: K562, 48 h. The gist of the method:
(§1)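 Cells grown in RPMI 1640 (K562) or MEM with Earle's salts (HT-29, CaCo-2, MCF-7) plus 10% FBS, 37 °C, 5% CO2; adherent lines trypsinized to single-cell suspension. Log-phase cells plated at about 5000 cells/mL, acclimatized 24 h, then exposed to serial dilutions in triplicate, up to 250 µM, for 48 h. MTS/PMS added 3 h; absorbance 490 nm; GI50 from growth inhibition.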

The subject of another test is Caco-2. Description: Antitumor activity against human CaCo2 cells after 48 hrs by MTS assay. The format is functional. The following applies: Caco-2, 48 h. Put shortly: as §1
In general terms: Tetrazolium dyes change colour on reduction, which living cells bring about.

In another test the test system is HT-29. Description: Antitumor activity against human HT29 cells after 48 hrs by MTS assay. The class given is functional. The following applies: HT-29, 48 h. The gist of the method: as §1
A further test deals with MCF7. Description: Antitumor activity against human MCF7 cells after 48 hrs by MTS assay. The following applies: MCF7, 48 h. The format is functional. Put shortly:
as §1

In the next test the target is T1, Adenosine receptor A3 (Homo sapiens, UniProt P0DMS8).
T1 sequence (P0DMS8 whole entry): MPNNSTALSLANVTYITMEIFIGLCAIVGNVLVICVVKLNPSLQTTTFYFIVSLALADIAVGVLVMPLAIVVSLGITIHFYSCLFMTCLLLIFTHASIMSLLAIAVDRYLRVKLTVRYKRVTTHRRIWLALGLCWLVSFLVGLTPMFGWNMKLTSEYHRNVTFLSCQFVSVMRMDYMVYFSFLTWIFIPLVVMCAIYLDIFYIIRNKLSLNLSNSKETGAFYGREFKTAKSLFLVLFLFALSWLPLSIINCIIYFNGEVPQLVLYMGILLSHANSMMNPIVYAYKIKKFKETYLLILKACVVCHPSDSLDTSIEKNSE
Description: Inhibition of human adenosine A3 receptor.

Test [2] deals with HL-60. Description: Decrease in intracellular dATP pool in human HL60 cells at 2.5 uM after 24 hrs relative to control. Further details: scale not given: the % may be the effect or the level left. The format is functional. Put shortly: (§2)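 HL-60 cells in log phase (0.5 × 10^6 per ml) incubated 24 h with drug at 2.5, 5 or 10 µM. dNTPs extracted from 5 × 10^7 cells by trichloroacetic acid lysis, Freon/tri-n-octylamine neutralization, periodate oxidation with methylamine (37 °C, 30 min). Quantified by SAX HPLC in ammonium phosphate pH 3.4 with 2% acetonitrile, UV 280/260 nm; expressed versus untreated control.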

Test [3] concerns HL-60. Description: Decrease in intracellular dATP pool in human HL60 cells at 5 uM after 24 hrs relative to control. The format is functional. Further details: scale not given: the % may be the effect or the level left. Put shortly: as §2
The subject of test [4] is HL-60. Description: Decrease in intracellular dATP pool in human HL60 cells at 10 uM after 24 hrs relative to control. The class given is functional. More on the design: scale not given: the % may be the effect or the level left. Put shortly: as §2
The test system of test [5] is HL-60. Description: Decrease in intracellular dCTP pool in human HL60 cells at 40 nM relative to control. The class given is functional. Further details: scale not given: the % may be the effect or the level left.
In test [6] the test system is HL-60. Description: Decrease in intracellular dATP pool in human HL60 cells at 40 nM relative to control. Further details: scale not given: the % may be the effect or the level left.
The subject of test [7] is K562. Description: Growth inhibition of 0.1 uM 1,4-dihydro-2-methyl-6-phenyl-4-(phenylethyl)-3,5-pyridine-dicarboxylic acid 3-ethyl-5-[(3-nitrophenyl) methyl] ester pretreated human K562 cells after 48 hrs by MTS assay. The format is functional.
The test system of test [8] is K562. Description: Growth inhibition of 1 uM 1,4-dihydro-2-methyl-6-phenyl-4-(phenylethyl)-3,5-pyridine-dicarboxylic acid 3-ethyl-5-[(3-nitrophenyl) methyl] ester pretreated human K562 cells after 48 hrs by MTS assay. The class given is functional.
The subject of test [9] is K562. Description: Growth inhibition of 0.1 uM 1,4-dihydro-2-methyl-6-phenyl-4-(phenylethyl)-3,5-pyridine-dicarboxylic acid 3-ethyl-5-[(3-nitrophenyl) methyl] ester pretreated human K562 cells after 72 hrs by MTS assay. The class given is functional.
Test [10] has as its system K562. Description: Growth inhibition of 1 uM 1,4-dihydro-2-methyl-6-phenyl-4-(phenylethyl)-3,5-pyridine-dicarboxylic acid 3-ethyl-5-[(3-nitrophenyl) methyl] ester pretreated human K562 cells after 72 hrs by MTS assay. The class given is functional.

On to `OC[C@H]1O[C@@H](n2cnc3c(NC4CCCC4)nc(Cl)nc32)[C@H](O)[C@@H]1O`, for which the 50% growth inhibitory concentration (GI50) with K562 [1], in the test with Caco-2, in the test on HT-29 and with MCF7 was greater than 250 µM in each case.
For the compound `OC[C@H]1O[C@@H](n2cnc3c(NCc4cccs4)ncnc32)[C@H](O)[C@@H]1O`, the GI50 turned out to be 3.1 µM in the test on K562 [1], 3.3 µM with Caco-2, 53.4 µM with HT-29 and 51.5 µM with MCF7. In addition, the affinity on Adenosine receptor A3 corresponds to a Ki of 0.06 µM.
In the case of `OC[C@H]1O[C@@H](n2cnc3c(NC4CCCCC4)ncnc32)[C@H](O)[C@@H]1O`, the GI50 with K562 [1], in the test with Caco-2, in the test with HT-29 and in the test with MCF7 was greater than 250 µM throughout.
With `C[C@@]1(O)[C@@H](CO)O[C@@H](n2cnc3c(NC4CCCCCC4)ncnc32)[C@@H]1O`, the GI50 in the test with K562 [1] was 83 µM; in the test with Caco-2 it was greater than 250 µM; in the test on HT-29 it was 106 µM; in the test with MCF7 it was 200 µM.
For `C[C@@]1(O)[C@@H](CO)O[C@@H](n2cnc3c(Nc4ccccc4)ncnc32)[C@@H]1O` the same measures were 98 µM, 246 µM, 137 µM and 207 µM.
`C[C@@]1(O)[C@@H](CO)O[C@@H](n2cnc3c(NCc4ccccc4)ncnc32)[C@@H]1O`: the GI50 in the test on K562 [1], in the test with Caco-2, in the test with HT-29 and in the test with MCF7 was greater than 250 µM throughout.
Regarding `C[C@@]1(O)[C@@H](CO)O[C@@H](n2cnc3c(Nc4cc[nH]n4)ncnc32)[C@@H]1O`, the GI50 in the test on K562 [1], in the test on Caco-2, in the test on HT-29 and with MCF7 was greater than 250 µM in each case.
For `C[C@@]1(O)[C@@H](CO)O[C@@H](n2cnc3c(NCc4cccs4)ncnc32)[C@@H]1O`, the GI50 with K562 [1], with Caco-2, in the test on HT-29 and with MCF7 was greater than 250 µM each time.
Consider `C[C@@]1(O)[C@@H](CO)O[C@@H](n2cnc3c(N)ncnc32)[C@@H]1O`, for which the GI50 was found to be 9.4 µM in the test with K562 [1], 23.2 µM in the test with Caco-2, 26.1 µM with HT-29 and 22.4 µM in the test on MCF7.
In the case of `C[C@@]1(O)[C@@H](CO)O[C@@H](n2cnc3c(NC4CC4)ncnc32)[C@@H]1O`, the GI50 in the test on K562 [1] is 73 µM; in the test with Caco-2, greater than 250 µM; with HT-29, greater than 250 µM; in the test on MCF7, greater than 250 µM.
`C[C@@]1(O)[C@@H](CO)O[C@@H](n2cnc3c(NC4CCC4)ncnc32)[C@@H]1O`: the GI50 was 246 µM in the test on K562 [1], greater than 250 µM in the test on Caco-2, greater than 250 µM in the test on HT-29 and greater than 250 µM in the test on MCF7.
Regarding `C[C@@]1(O)[C@@H](CO)O[C@@H](n2cnc3c(NC4CCCC4)ncnc32)[C@@H]1O`, the GI50 was 145 µM in the test on K562 [1], greater than 250 µM with Caco-2, greater than 250 µM in the test with HT-29 and greater than 250 µM with MCF7.
Regarding `C[C@@]1(O)[C@@H](CO)O[C@@H](n2cnc3c(NC4CCCC4)nc(Cl)nc32)[C@@H]1O`, the GI50 with K562 [1], in the test on Caco-2, with HT-29 and with MCF7 was greater than 250 µM throughout.
As to `C[C@@]1(O)[C@@H](CO)O[C@@H](n2cnc3c(NCc4ccco4)ncnc32)[C@@H]1O`, the GI50 in the test with K562 [1], in the test on Caco-2, in the test with HT-29 and in the test on MCF7 was greater than 250 µM each time.
For `C[C@@]1(O)[C@@H](CO)O[C@@H](n2cnc3c(NC4CCCCC4)ncnc32)[C@@H]1O`, the 50% growth inhibitory concentration (GI50) is 50 µM in the test with K562 [1], 223 µM in the test with Caco-2, greater than 250 µM in the test with HT-29 and greater than 250 µM in the test on MCF7.
Consider `C[C@@]1(O)[C@H](O)[C@@H](CO)O[C@H]1n1cnc2c(N)ncnc21`, for which the GI50 is 16 µM with K562 [1], greater than 100 µM in the test on Caco-2, greater than 100 µM with HT-29 and greater than 100 µM in the test with MCF7.
For `C[C@@]1(O)[C@@H](CO)O[C@@H](n2cnc3c(N[C@@H]4C[C@@H]5CC[C@@H]4C5)ncnc32)[C@@H]1O` (racemic), the concentration for 50% growth inhibition (GI50) in the test with K562 [1] came to 32.5 µM; in the test with Caco-2, 56 µM; in the test with HT-29, 65.8 µM; in the test on MCF7, 56 µM. The Activity with HL-60 [2] is 65%; in the test with HL-60 [3], 28%; in the test with HL-60 [4] it was 10%.
For the compound `OC[C@H]1O[C@@H](n2cnc3c(N[C@@H]4C[C@@H]5CC[C@@H]4C5)ncnc32)[C@H](O)[C@@H]1O` (racemic), the 50% growth inhibitory concentration (GI50) was 116 µM in the test on K562 [1], greater than 250 µM in the test with Caco-2, greater than 250 µM with HT-29 and greater than 250 µM with MCF7.
On to `Nc1ccn([C@@H]2O[C@H](CO)[C@@H](O)C2(F)F)c(=O)n1` [GEMCITABINE], for which the GI50 in the test on K562 [1] was 0.32 µM; with Caco-2, 0.18 µM; in the test on HT-29, 0.03 µM; in the test with MCF7, 0.01 µM. The Activity is on record as 6.1% in the test with HL-60 [5] and 13.9% in the test with HL-60 [6].
Regarding `OC[C@H]1O[C@@H](n2cnc3c(NCc4ccco4)ncnc32)[C@H](O)[C@@H]1O` [KINETIN RIBOSIDE], the GI50 with K562 [1] stood at 3.3 µM; in the test with Caco-2 it was 45.6 µM; in the test with HT-29, 60.2 µM; in the test on MCF7, 45.6 µM. At Adenosine receptor A3, this compound had a Ki of 0.022 µM.
For the compound `OC[C@H]1O[C@@H](n2cnc3c(NCc4ccccc4)ncnc32)[C@H](O)[C@@H]1O` [N6-BENZYLADENOSINE], the GI50 with K562 [1] amounted to 4.6 µM; in the test with Caco-2, 7.4 µM; in the test with HT-29, 22.3 µM; with MCF7 it was 61 µM; in the test with K562 [7] it was 3.91 µM; with K562 [8] it was 4.17 µM. In addition, the GI50 in the test with K562 [9] and in the test with K562 [10] was 2.92 µM in each case. Further, the inhibition constant Ki at Adenosine receptor A3 came out at 0.0413 µM.
With `OC[C@H]1O[C@@H](n2cnc3c(NC4CCCC4)ncnc32)[C@H](O)[C@@H]1O` [N6-CYCLOPENTYLADENOSINE], the GI50 with K562 [1], in the test on Caco-2, with HT-29 and in the test on MCF7 was greater than 250 µM throughout.
With `OC[C@H]1O[C@@H](n2cnc3c(Nc4ccccc4)ncnc32)[C@H](O)[C@@H]1O` [N6-PHENYLADENOSINE], the GI50 in the test with K562 [1], with Caco-2, in the test on HT-29 and in the test with MCF7 was greater than 250 µM in each case.
